Test results published in article PMC9302689 (British Journal of Clinical Pharmacology, 2022).
Marks after values point to notes of the source that are not given here.

Tests used:
[1] = tested on: dopamine release induced by infusion of NMDA in the striatum; test: NMDA-induced dopamine release in the striatum; type: in vivo; conditions: rats, oral dose of 10 mg/kg
healthy male subjects [2] = test: NeuroCart smooth pursuit; type: in vivo, human; conditions: 12-hour post-dose period
Summary of the method: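 This used the same head-fixed screen set-up as the saccade test. Subjects tracked a dot moving continuously at 0.3–1.1 Hz in 0.1 Hz steps, twice pre-dose and at 0.5–10 h after a single dose or placebo. Change from baseline over 12 h was analysed by MMRM against pooled placebo, with baseline as covariate.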

healthy male subjects [3] = test: Serum neuro-endocrine hormones; type: in vivo, human; conditions: for Cortisol (ng/ml), LSM CFB / Cortisol (ng/ml), estimate of difference compared to placebo / Prolactin (ng/ml), LSM CFB / Prolactin (ng/ml), estimate of difference compared to placebo: 2 hours post-dose, serum
Summary of the method: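 Serum was sampled pre-dose and at 0.25–36 h after a single dose or placebo in healthy men. Cortisol was measured by validated LC–MS/MS (LLOQ 2.00 ng/mL) and prolactin by time-resolved fluoroimmunoassay (LLOQ 0.260 ng/mL). Values were ln-transformed and analysed by MMRM using the 2-h post-dose data, with baseline as covariate and pooled placebo as reference, then back-transformed.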

rats = test: Preclinical multiple dose toxicology study in rats; type: in vivo

SMILES: CN1CCC23CCCCC2C1Cc1ccc(C(N)=O)cc13 (stereo not drawn) [ALKS 7119, (9α, 13α)‐17‐methylmorphinan‐3‐carboxamide]
- Effect on dopamine release induced by NMDA infusion in the striatum [1]: completely blocked dopamine release
- Smooth pursuit, LSM CFB (healthy male subjects [2]; 3 mg single oral dose): −0.26%
- Smooth pursuit, LSM CFB (healthy male subjects [2]; 10 mg single oral dose): 0.06%
- Smooth pursuit, LSM CFB (healthy male subjects [2]; 25 mg single oral dose): −1.44%
- Smooth pursuit, LSM CFB (healthy male subjects [2]; 50 mg single oral dose): −0.03%
- Smooth pursuit, LSM CFB (healthy male subjects [2]; 75 mg single oral dose): −3.44%
- Smooth pursuit, LSM CFB (healthy male subjects [2]; 100 mg single oral dose): −0.49%
- Smooth pursuit, LSM CFB (healthy male subjects [2]; 125 mg single oral dose): −3.82%
- Smooth pursuit, LSM CFB (healthy male subjects [2]; 150 mg single oral dose): −1.14%
- Smooth pursuit, LSM CFB (healthy male subjects [2]; 175 mg single oral dose): −1.07%
- Smooth pursuit, LSM CFB (healthy male subjects [2]; 200 mg single oral dose): 1.24%
- Cortisol (ng/ml), LSM CFB (healthy male subjects [3]; 3 mg single oral dose): −22.9 % change
- Cortisol (ng/ml), estimate of difference compared to placebo (healthy male subjects [3]; 3 mg single oral dose): −3.6 (−31.1, 34.9) P = .83 % change
- Prolactin (ng/ml), LSM CFB (healthy male subjects [3]; 3 mg single oral dose): −3.6 % change
- Prolactin (ng/ml), estimate of difference compared to placebo (healthy male subjects [3]; 3 mg single oral dose): −3.2 (−26.9; 28.3) P = .82 % change
- Cortisol (ng/ml), LSM CFB (healthy male subjects [3]; 10 mg single oral dose): 8.9 % change
- Cortisol (ng/ml), estimate of difference compared to placebo (healthy male subjects [3]; 10 mg single oral dose): −31.8 (−51.3; −4.5) P = .03 ^* % change
- Prolactin (ng/ml), LSM CFB (healthy male subjects [3]; 10 mg single oral dose): −15.3 % change
- Prolactin (ng/ml), estimate of difference compared to placebo (healthy male subjects [3]; 10 mg single oral dose): 10.1 (−16.9; 45.9) P = .50 % change
- Cortisol (ng/ml), LSM CFB (healthy male subjects [3]; 25 mg single oral dose): −20.8 % change
- Cortisol (ng/ml), estimate of difference compared to placebo (healthy male subjects [3]; 25 mg single oral dose): −6.2 (−32.9; 31.3) P = .71 % change
- Prolactin (ng/ml), LSM CFB (healthy male subjects [3]; 25 mg single oral dose): 8.0 % change
- Prolactin (ng/ml), estimate of difference compared to placebo (healthy male subjects [3]; 25 mg single oral dose): −13.6 (−34.8; 14.5) P = .31 % change
- Cortisol (ng/ml), LSM CFB (healthy male subjects [3]; 50 mg single oral dose): 12.7 % change
- Prolactin (ng/ml), LSM CFB (healthy male subjects [3]; 50 mg single oral dose): 66.0 % change
- Cortisol (ng/ml), LSM CFB (healthy male subjects [3]; 75 mg single oral dose): 36.5 % change
- Cortisol (ng/ml), estimate of difference compared to placebo (healthy male subjects [3]; 75 mg single oral dose): −45.5 (−61.1; −23.8) P < .01 ^* % change
- Prolactin (ng/ml), LSM CFB (healthy male subjects [3]; 75 mg single oral dose): 63.4 % change
- Prolactin (ng/ml), estimate of difference compared to placebo (healthy male subjects [3]; 75 mg single oral dose): −42.9 (−56.9; −24.3) P < .01 ^* % change
- Cortisol (ng/ml), LSM CFB (healthy male subjects [3]; 100 mg single oral dose): 70.3 % change
- Cortisol (ng/ml), estimate of difference compared to placebo (healthy male subjects [3]; 100 mg single oral dose): −56.4 (−68.8; −38.9) P < .01 ^* % change
- Prolactin (ng/ml), LSM CFB (healthy male subjects [3]; 100 mg single oral dose): 72.0 % change
- Prolactin (ng/ml), estimate of difference compared to placebo (healthy male subjects [3]; 100 mg single oral dose): −45.8 (−59.1; −28.1) P < .01 ^* % change
- Cortisol (ng/ml), LSM CFB (healthy male subjects [3]; 125 mg single oral dose): 52.6 % change
- Cortisol (ng/ml), estimate of difference compared to placebo (healthy male subjects [3]; 125 mg single oral dose): −51.3 (−65.2; −31.8) P < .01 ^* % change
- Prolactin (ng/ml), LSM CFB (healthy male subjects [3]; 125 mg single oral dose): 28.0 % change
- Prolactin (ng/ml), estimate of difference compared to placebo (healthy male subjects [3]; 125 mg single oral dose): −27.1 (−45.1; −3.3) P = .03 ^* % change
- Cortisol (ng/ml), LSM CFB (healthy male subjects [3]; 150 mg single oral dose): 84.4 % change
- Cortisol (ng/ml), estimate of difference compared to placebo (healthy male subjects [3]; 150 mg single oral dose): −59.7 (−71.2; −43.6) P < .01 ^* % change
- Prolactin (ng/ml), LSM CFB (healthy male subjects [3]; 150 mg single oral dose): 106.9 % change
- Prolactin (ng/ml), estimate of difference compared to placebo (healthy male subjects [3]; 150 mg single oral dose): −54.9 (−66.0; −40.2) P < .01 ^* % change
- Cortisol (ng/ml), LSM CFB (healthy male subjects [3]; 175 mg single oral dose): 53.6 % change
- Cortisol (ng/ml), estimate of difference compared to placebo (healthy male subjects [3]; 175 mg single oral dose): −51.6 (−65.4; −32.3) P < .01 ^* % change
- Prolactin (ng/ml), LSM CFB (healthy male subjects [3]; 175 mg single oral dose): 81.7 % change
- Prolactin (ng/ml), estimate of difference compared to placebo (healthy male subjects [3]; 175 mg single oral dose): −48.7 (−61.3; −32.0) P < .01 ^* % change
- Cortisol (ng/ml), LSM CFB (healthy male subjects [3]; 200 mg single oral dose): 64.7 % change
- Cortisol (ng/ml), estimate of difference compared to placebo (healthy male subjects [3]; 200 mg single oral dose): −54.9 (−67.8; −36.9) P < .01 ^* % change
- Prolactin (ng/ml), LSM CFB (healthy male subjects [3]; 200 mg single oral dose): 111.3 % change
- Prolactin (ng/ml), estimate of difference compared to placebo (healthy male subjects [3]; 200 mg single oral dose): −55.8 (−66.7; −41.5) P < .01 ^* % change
- Serum cortisol, increase vs placebo (estimate of difference) (healthy male subjects [3]; from dose levels ≥50 mg): 51.7 % change
- Serum prolactin, increase vs placebo (estimate of difference) (healthy male subjects [3]; from dose levels ≥50 mg): 77.9 % change
- human equivalent dose (HED) of NOAEL (rats; rat NOAEL, body surface area extrapolation per FDA guidelines): 96 mg
- NOAEL (rats; rats, multiple dose toxicology): 10 mg/kg
